Laboratory results as given in ChEMBL document CHEMBL1799916, “Novel 3,5-bis(bromohydroxybenzylidene)piperidin-4-ones as coactivator-associated arginine methyltransferase 1 inhibitors: enzyme selectivity and cellular activity” (J Med Chem, 2011).
The source made the active and inactive calls. The calls are words filed in the database; no cut-off is given here.

Columns and labels:
[1] = biological target: T1, Histone-lysine N-methyltransferase SETD7 (Homo sapiens, UniProt Q8WTS6); test: Inhibition of SET7-mediated methylation of histone H3 after 90 mins by scintillation counting in presence of S-adenosyl-l-[methyl-3H]methionine
T1 sequence (Q8WTS6 whole entry): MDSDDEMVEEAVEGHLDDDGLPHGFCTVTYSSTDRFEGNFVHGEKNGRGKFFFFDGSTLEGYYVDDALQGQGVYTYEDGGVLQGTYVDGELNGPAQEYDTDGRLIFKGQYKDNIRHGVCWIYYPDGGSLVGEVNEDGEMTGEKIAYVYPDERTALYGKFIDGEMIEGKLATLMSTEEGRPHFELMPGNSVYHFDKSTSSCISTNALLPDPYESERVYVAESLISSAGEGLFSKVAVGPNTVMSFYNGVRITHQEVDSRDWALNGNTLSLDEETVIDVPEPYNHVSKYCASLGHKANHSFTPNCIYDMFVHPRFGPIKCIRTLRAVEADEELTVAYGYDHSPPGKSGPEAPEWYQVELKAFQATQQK

[2] = biological target: T2, Histone-arginine methyltransferase CARM1 (Homo sapiens) (UniProt Q86X55); test: Inhibition of CARM1-mediated methylation of PABP1 at 100 uM after 90 mins by scintillation counting in presence of S-adenosyl-l-[methyl-3H]methionine
T2 sequence (whole entry): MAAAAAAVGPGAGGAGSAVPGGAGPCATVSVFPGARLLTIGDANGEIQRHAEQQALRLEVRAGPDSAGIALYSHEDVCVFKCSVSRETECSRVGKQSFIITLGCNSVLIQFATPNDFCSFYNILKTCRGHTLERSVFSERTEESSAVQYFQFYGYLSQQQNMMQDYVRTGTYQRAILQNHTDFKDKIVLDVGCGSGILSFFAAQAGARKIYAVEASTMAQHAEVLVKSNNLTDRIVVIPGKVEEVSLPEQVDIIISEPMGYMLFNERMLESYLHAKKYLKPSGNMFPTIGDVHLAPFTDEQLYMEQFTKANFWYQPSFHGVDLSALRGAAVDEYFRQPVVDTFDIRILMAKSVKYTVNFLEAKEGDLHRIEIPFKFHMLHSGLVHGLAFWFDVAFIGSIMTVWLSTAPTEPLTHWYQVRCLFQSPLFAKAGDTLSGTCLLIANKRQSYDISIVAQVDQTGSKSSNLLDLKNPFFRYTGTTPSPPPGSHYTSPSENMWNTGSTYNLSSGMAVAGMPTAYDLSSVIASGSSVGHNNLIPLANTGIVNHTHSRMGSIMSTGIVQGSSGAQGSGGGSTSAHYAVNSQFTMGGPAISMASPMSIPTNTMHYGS
How it was run: (§1)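 Compound at 100 μM with 0.1–0.2 μM recombinant enzyme and 0.5–1.5 μM substrate in PBS pH 7.4 containing [³H]AdoMet. Incubated 30 °C for 90 min, then SDS-PAGE, PVDF transfer and overnight film fluorography. Ponceau-stained substrate bands cut out and dpm counted by liquid scintillation.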

[3] = biological target: T2, Histone-arginine methyltransferase CARM1 (Homo sapiens); test: Inhibition of CARM1-mediated methylation of CA150 at 100 uM after 90 mins by scintillation counting in presence of S-adenosyl-l-[methyl-3H]methionine; how it was run: as §1
[4] = biological target: T2, Histone-arginine methyltransferase CARM1 (Homo sapiens); test: Inhibition of CARM1-mediated methylation of SMB at 100 uM after 90 mins by scintillation counting in presence of S-adenosyl-l-[methyl-3H]methionine; how it was run: as §1
[5] = biological target: T2, Histone-arginine methyltransferase CARM1 (Homo sapiens); test: Inhibition of CARM1-mediated methylation of histone H3 at 100 uM after 90 mins by scintillation counting in presence of S-adenosyl-l-[methyl-3H]methionine; how it was run: as §1
[6] = biological target: Protein arginine N-methyltransferase 5 (Homo sapiens) (UniProt O14744); test: Inhibition of PRMT5-mediated methylation of histone H4 at 100 uM after 90 mins by scintillation counting in presence of S-adenosyl-l-[methyl-3H]methionine; how it was run: as §1
[7] = biological target: T3, Histone-lysine N-methyltransferase SETD7 (Homo sapiens) (UniProt Q8WTS6); test: Inhibition of SET7-mediated methylation of histone H3 at 100 uM after 90 mins by scintillation counting in presence of S-adenosyl-l-[methyl-3H]methionine; how it was run: as §1
T3 sequence (whole entry): T1 sequence (Q8WTS6 whole entry)

[8] = biological target: T2, Histone-arginine methyltransferase CARM1 (Homo sapiens); test: Inhibition of CARM1-mediated prostate specific antigen promoter activity in human LNCAP cells at 30 uM after 48 hrs by luciferase reporter gene assay; type: cell-based
How it was run: (§2)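 LNCaP grown in phenol-red-free RPMI1640 with 10% charcoal-stripped FCS, lipofected with 300 ng PSA(ARE)-LUC and 2 ng CMV-Renilla internal control. After 12 h, 20 nM DHT added to induce PSA-firefly, together with increasing compound concentrations. Cells harvested 42–44 h later; 5/6 used for dual luciferase read-out (firefly relative to Renilla). Mean ± SD from triplicate assays.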

LNCaP [9] = test: Cytotoxicity against human LNCAP cells assessed as ATP level at 30 uM after 44 hrs by CellTiter-Glo luminescent assay; type: cell-based
How it was run: (§3)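 LNCaP in phenol-red-free RPMI1640 with 10% charcoal-stripped FCS, seeded ~20 h before transfection with PSA(ARE)-LUC plus CMV-Renilla. 12 h after transfection, treated with 20 nM DHT and compound. Harvested after 42–44 h; 1/6 of the cells assayed for ATP by CellTiter-Glo luminescence.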

[10] = biological target: Protein arginine N-methyltransferase 3 (Homo sapiens) (UniProt O60678); test: Inhibition of PRMT3-mediated methylation of NPL3 at 100 uM after 90 mins by scintillation counting in presence of S-adenosyl-l-[methyl-3H]methionine; how it was run: as §1
[11] = biological target: Protein arginine N-methyltransferase 3 (Homo sapiens) (UniProt O60678); test: Inhibition of PRMT3-mediated methylation of ribosome protein rpS223 at 100 uM after 90 mins by scintillation counting in presence of S-adenosyl-l-[methyl-3H]methionine; how it was run: as §1
[12] = biological target: T2, Histone-arginine methyltransferase CARM1 (Homo sapiens); test: Inhibition of CARM1-mediated prostate specific antigen promoter activity in human LNCAP cells after 48 hrs by luciferase reporter gene assay; type: cell-based; how it was run: as §2
[13] = biological target: T2, Histone-arginine methyltransferase CARM1 (Homo sapiens); test: Inhibition of CARM1 expressed in tetracycline-induced human HEK293 cells coexpressing flag-tagged PABP1 assessed as inhibition of PABP1 methylation at 1 to 5 uM by SDS-PAGE analysis; type: cell-based
How it was run: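 HEK293 line carrying tetracycline-controlled TetR with inducible Flag-tagged PABP1. Tetracycline added in the presence of compound to induce Flag-PABP1, which is resolved from endogenous PABP1 by its slower SDS-PAGE migration. Methylation detected with a methyl-specific PABP1 antibody.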

LNCaP [14] = test: Cytotoxicity against human LNCAP cells assessed as ATP level at 8 to 10 uM after 44 hrs by CellTiter-Glo luminescent assay; type: cell-based; how it was run: as §3

Protein arginine N-methyltransferase 3 (Homo sapiens), sequence (O60678 2-531 limits assumed): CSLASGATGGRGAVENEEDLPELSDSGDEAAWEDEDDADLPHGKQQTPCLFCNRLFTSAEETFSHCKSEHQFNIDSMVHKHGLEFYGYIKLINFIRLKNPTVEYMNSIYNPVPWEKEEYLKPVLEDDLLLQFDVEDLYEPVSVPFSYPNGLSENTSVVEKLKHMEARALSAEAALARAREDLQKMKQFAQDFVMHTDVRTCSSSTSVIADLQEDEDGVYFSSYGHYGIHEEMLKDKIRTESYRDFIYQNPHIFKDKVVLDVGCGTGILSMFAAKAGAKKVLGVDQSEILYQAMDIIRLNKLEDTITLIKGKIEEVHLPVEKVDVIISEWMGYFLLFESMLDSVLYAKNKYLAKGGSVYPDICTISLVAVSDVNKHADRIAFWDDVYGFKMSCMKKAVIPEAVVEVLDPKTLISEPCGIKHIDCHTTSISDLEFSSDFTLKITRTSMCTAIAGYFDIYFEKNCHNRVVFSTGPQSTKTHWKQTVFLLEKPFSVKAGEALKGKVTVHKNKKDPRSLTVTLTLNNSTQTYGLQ
Protein arginine N-methyltransferase 5 (Homo sapiens), sequence (O14744 whole entry): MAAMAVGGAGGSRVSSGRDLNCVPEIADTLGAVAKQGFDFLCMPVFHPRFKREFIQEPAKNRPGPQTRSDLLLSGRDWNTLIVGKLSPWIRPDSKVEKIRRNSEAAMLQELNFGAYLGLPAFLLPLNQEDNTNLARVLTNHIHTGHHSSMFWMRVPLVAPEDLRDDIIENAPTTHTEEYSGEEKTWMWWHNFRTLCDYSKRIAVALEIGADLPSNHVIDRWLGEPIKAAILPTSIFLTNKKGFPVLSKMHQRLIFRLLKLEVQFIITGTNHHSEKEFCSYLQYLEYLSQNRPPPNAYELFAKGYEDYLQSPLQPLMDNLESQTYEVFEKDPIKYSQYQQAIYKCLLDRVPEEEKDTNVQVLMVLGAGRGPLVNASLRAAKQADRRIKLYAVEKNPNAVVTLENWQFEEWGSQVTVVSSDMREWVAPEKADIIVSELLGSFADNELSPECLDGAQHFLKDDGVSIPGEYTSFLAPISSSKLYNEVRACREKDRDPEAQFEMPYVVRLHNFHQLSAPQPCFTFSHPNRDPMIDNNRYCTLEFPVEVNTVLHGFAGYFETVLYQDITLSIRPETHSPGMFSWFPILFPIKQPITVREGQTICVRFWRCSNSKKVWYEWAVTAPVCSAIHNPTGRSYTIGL

Row | Structure (SMILES) | IC50 [1] [µM] | inhibition [2] | inhibition [3] | inhibition [4] | inhibition [5] | inhibition [6] | inhibition [7] | inhibition [8] | Activity (LNCaP [9]) | inhibition [10] | inhibition [11] | inhibition [12] | inhibition [13] | Activity (LNCaP [14])
1 | O=C1/C(=C/c2ccc(O)c(Br)c2)CN(CC(=O)c2ccccc2)C/C1=C\c1ccc(O)c(Br)c1 | 149 | Active | Active | Active | Active | Active | inactive | Active | Non-toxic | – | – | – | – | –
2 | O=C1/C(=C/c2ccc(O)c(Br)c2)CN(Cc2cccc(Cl)c2)C/C1=C\c1ccc(O)c(Br)c1 | 174 | Active | Active | Active | Active | Active | inactive | – | – | Active | Active | Dose-dependent effect | – | –
3 | O=C1/C(=C/c2ccc(O)c(Br)c2)CN(Cc2ccccc2)C/C1=C\c1ccc(O)c(Br)c1 | > 667 | Active | Active | Active | Active | – | inactive | – | – | Active | Active | Dose-dependent effect | Active | Non-toxic
